Data taken from ChEMBL document CHEMBL1122241, “A simplified high-pressure liquid chromatography method for determining lipophilicity for structure-activity relationships” (J Med Chem, 1983).

What was measured:
[1] = Negative log of molar concentration (-log ED50) required to reduce cell division by 50% in Arbacia egg; type: functional
[2] = Compound is evaluated for […] log k; type: physicochemical; details: octanol/water
How it was run: (§1)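 Log k' was measured by reverse-phase HPLC on dry-packed deactivated C18/Corasil columns (10 and 50 cm, 2-mm i.d.) at 22 °C, flow 1 mL/min, with UV detection at 254 nm. The mobile phase was methanol-modified aqueous phosphate buffer at μ 0.15. Void time came from methanol injection, and k' = (tr − t0)/t0.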

Oryctolagus cuniculus = species: Oryctolagus cuniculus; experiment: Negative log of minimum effective dose (moles per kilogram) in rabbits (hypnotic); type: functional
Rattus norvegicus = species: Rattus norvegicus; type: functional
[3] = (§2) pKa value is evaluated; type: physicochemical
[4] = A pKa value is evaluated; type: physicochemical
[5] = ACompound is evaluated for […] log k; type: physicochemical; details: octanol/water
How it was run: as §1, with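 “0.15. Calculated pH was 7.45 for sulfonamides and 7.31 for barbiturates.” for “0.15.”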

[6] = Negative log of Langmuir's alpha constant (-log alpha), which is inversely proportional to the effective binding constant (protein binding); type: ADME
[7] = as §2; type: physicochemical; remark: listed apart in the source
How it was run: (§3)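 Determined in-house by computer-controlled spectrophotometric titration (absorbance vs. pH) of each sulfonamide. Samples were in buffered aqueous solution of HCl/HOAc/Mops/glycine, 0.0005 N each. A manual wavelength scan of each compound set the wavelength at which its titration was run.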

Escherichia coli [8] = experiment: Minimum inhibitory concentration (bacteriostatic) against Escherichia coli at pH 7.4; type: functional
Escherichia coli [9] = experiment: Minimum inhibitory concentration (bacteriostatic) against Escherichia coli at pH 7.2 (Sauterne''s medium); type: functional
[10] = pKa value is evaluated; activity is unretained; type: physicochemical; how it was run: as §3

Structure (SMILES)	-Log ED50 [1]	Log K [2]	-Log C (Oryctolagus cuniculus)	pKa [3]	-Log alpha [6]	-Log C (Escherichia coli [8])	-Log C (Escherichia coli [9])	further results
C=CCC1(CC=C)C(=O)NC(=O)NC1=O [ALLOBARBITAL]	1.79	0.6	3.54	–	–	–	–	–
CCC1(CCC(C)C)C(=O)NC(=O)NC1=O [AMOBARBITAL]	2.82	1.33	–	–	–	–	–	–
C=CCC1(C(C)C)C(=O)NC(=O)NC1=O [APROBARBITAL]	2.01	0.75	3.6	7.73	–	–	–	-Log C (Rattus norvegicus): 2.41
CCC1(CC)C(=O)NC(=O)NC1=O [BARBITAL]	1.49	0.16	3.09	7.75	–	–	–	-Log C (Rattus norvegicus): 1.32
CCC(C)C1(CC)C(=O)NC(=O)NC1=O (stereo not drawn) [BUTABARBITAL]	–	–	3.63	–	–	–	–	pKa [4]: 7.89; Log K [5]: 0.95
C=CCC1(CC(C)C)C(=O)NC(=O)NC1=O [BUTALBITAL]	–	1.01	3.63	7.54	–	–	–	-Log C (Rattus norvegicus): 2.8
CCC1(C2=CCCCC2)C(=O)NC(=O)NC1=O [CYCLOBARBITAL]	2.24	0.91	–	7.36	–	–	–	–
CN1C(=O)NC(=O)C(C)(C2=CCCCC2)C1=O (stereo not drawn) [HEXOBARBITAL]	–	1.13	4.37	–	–	–	–	pKa [4]: 7.36
CCC1(CC)C(=O)NC(=O)N(C)C1=O [METHARBITAL]	–	0.71	3.12	–	–	–	–	–
C=CCC1(C(C)C#CCC)C(=O)NC(=O)N(C)C1=O (stereo not drawn) [METHOHEXITAL]	–	1.96	4.74	4.74	–	–	–	–
CCCC(C)C1(CC)C(=O)NC(=O)NC1=O (stereo not drawn) [PENTOBARBITAL]	2.92	1.32	4.05	8.02	–	–	–	-Log C (Rattus norvegicus): 3.07
CCC1(c2ccccc2)C(=O)NC(=O)NC1=O [PHENOBARBITAL]	2.02	0.56	3.32	7.26	–	–	–	-Log C (Rattus norvegicus): 1.88
C=CCC1(C(C)CCC)C(=O)NC(=O)NC1=O (stereo not drawn) [SECOBARBITAL]	3.62	1.52	4.2	7.92	–	–	–	-Log C (Rattus norvegicus): 3.19
CC(=O)NS(=O)(=O)c1ccc(N)cc1 [SULFACETAMIDE]	–	–	–	–	-3.15	3.248	-0.52	pKa [7]: 5.78; Log K [10]: activity is unretained
Nc1ccc(S(=O)(=O)Nc2ncccn2)cc1 [SULFADIAZINE]	–	0.223	–	–	-2.99	4.337	-0.08	–
[H]/N=C(/N)NS(=O)(=O)c1ccc(N)cc1 [SULFAGUANIDINE]	–	-0.00612	–	12	–	–	1.81	–
Cc1ccnc(NS(=O)(=O)c2ccc(N)cc2)n1 [SULFAMERAZINE]	–	0.829	–	6.98	-2.23	4.469	0.06	–
Cc1cc(C)nc(NS(=O)(=O)c2ccc(N)cc2)n1 [SULFAMETHAZINE]	–	1.49	–	7.7	-2.28	–	0.11	–
Cc1cc(NS(=O)(=O)c2ccc(N)cc2)no1 [SULFAMETHOXAZOLE]	–	–	–	–	-2.51	4.634	0.06	–
COc1ccc(NS(=O)(=O)c2ccc(N)cc2)nn1 [SULFAMETHOXYPYRIDAZINE]	–	1.35	–	7.2	-1.75	4.57	0	–
Nc1ccc(S(N)(=O)=O)cc1 [SULFANILAMIDE]	–	–	–	–	-2.98	2.824	-2.11	–
Nc1ccc(S(=O)(=O)Nc2nccs2)cc1 [SULFATHIAZOLE]	–	0.887	–	7.25	-2.45	4.597	-0.18	–
Cc1noc(NS(=O)(=O)c2ccc(N)cc2)c1C [SULFISOXAZOLE]	–	0.762	–	–	-1.73	4.56	-0.45	–
C=CCC1(C(C)CCC)C(=O)NC(=S)NC1=O (stereo not drawn) [THIAMYLAL]	–	1.72	4.15	–	–	–	–	–
CCCC(C)C1(CC)C(=O)NC(=S)NC1=O (stereo not drawn) [THIOPENTAL]	–	1.52	3.98	–	–	–	–	–
